Experimental data: ChEMBL document CHEMBL1140206 (J Med Chem, 2008)
pEC50, pKi: −log10 of the molar value.

Legend:
[1] = biological target: Neuronal acetylcholine receptor; alpha4/beta2 (Rattus norvegicus, UniProt P09483+P12390); assay: Displacement of [3H]epibatidine from rat recombinant alpha4beta2 nAChR expressed in HEK293 cells; format: cell-based
[2] = biological target: T1, Neuronal acetylcholine receptor; alpha3/beta4 (Rattus norvegicus, UniProt P04757+P12392); assay: Displacement of [3H]epibatidine from rat recombinant alpha-3-beta-4 nAChR expressed in HEK293 cells; format: cell-based
T1 sequence (P04757 whole entry): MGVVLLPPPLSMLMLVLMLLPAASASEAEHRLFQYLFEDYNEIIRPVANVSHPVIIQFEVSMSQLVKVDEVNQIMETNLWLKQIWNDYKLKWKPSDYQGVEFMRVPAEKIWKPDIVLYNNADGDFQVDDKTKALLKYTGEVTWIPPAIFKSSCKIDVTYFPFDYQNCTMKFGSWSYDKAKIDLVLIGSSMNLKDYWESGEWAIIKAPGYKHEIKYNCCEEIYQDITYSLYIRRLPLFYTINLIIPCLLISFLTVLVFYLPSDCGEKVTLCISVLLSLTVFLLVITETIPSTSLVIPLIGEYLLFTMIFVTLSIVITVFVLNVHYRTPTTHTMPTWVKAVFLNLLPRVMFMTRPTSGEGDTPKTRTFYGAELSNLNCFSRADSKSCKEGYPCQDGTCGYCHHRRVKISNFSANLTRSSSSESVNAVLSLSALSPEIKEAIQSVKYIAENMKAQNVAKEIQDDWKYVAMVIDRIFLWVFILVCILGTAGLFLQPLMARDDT
T1 sequence (P12392 whole entry): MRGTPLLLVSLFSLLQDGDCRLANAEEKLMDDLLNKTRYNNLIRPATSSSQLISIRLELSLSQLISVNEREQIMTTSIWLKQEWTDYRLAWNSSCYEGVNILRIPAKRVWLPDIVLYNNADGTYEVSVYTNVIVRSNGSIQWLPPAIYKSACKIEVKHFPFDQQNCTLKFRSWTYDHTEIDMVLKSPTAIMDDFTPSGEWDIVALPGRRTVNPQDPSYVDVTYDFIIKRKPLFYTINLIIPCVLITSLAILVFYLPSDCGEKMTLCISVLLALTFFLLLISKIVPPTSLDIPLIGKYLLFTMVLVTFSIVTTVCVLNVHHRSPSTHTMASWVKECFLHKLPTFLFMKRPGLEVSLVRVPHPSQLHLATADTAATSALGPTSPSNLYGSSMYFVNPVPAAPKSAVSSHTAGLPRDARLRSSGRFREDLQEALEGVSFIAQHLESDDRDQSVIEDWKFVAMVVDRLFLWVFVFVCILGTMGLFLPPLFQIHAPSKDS

[3] = biological target: Neuronal acetylcholine receptor; alpha4/beta4 (Rattus norvegicus, UniProt P09483+P12392); assay: Displacement of [3H]epibatidine from rat recombinant alpha-4-beta-4 nAChR expressed in HEK293 cells; format: cell-based
Neuronal acetylcholine receptor; alpha4/beta4, sequence (P09483 whole entry): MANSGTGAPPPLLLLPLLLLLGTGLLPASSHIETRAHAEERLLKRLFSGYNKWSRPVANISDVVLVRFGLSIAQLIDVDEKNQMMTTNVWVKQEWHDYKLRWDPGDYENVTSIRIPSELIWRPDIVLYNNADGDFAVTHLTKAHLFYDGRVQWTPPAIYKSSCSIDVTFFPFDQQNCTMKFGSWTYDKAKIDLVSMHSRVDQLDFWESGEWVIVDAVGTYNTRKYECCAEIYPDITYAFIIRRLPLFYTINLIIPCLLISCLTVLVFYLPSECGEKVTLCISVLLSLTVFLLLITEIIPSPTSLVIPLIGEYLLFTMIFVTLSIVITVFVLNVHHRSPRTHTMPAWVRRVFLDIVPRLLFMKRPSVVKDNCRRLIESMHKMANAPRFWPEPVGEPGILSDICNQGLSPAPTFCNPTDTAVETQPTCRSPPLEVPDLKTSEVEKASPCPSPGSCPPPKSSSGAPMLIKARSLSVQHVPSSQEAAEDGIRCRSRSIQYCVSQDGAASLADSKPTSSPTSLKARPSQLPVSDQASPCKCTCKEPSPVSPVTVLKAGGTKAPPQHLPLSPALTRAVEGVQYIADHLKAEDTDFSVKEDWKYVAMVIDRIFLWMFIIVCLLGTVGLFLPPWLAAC
Neuronal acetylcholine receptor; alpha4/beta4, sequence (P12392 whole entry): as the sequence (P12392 whole entry) above

[4] = biological target: Neuronal acetylcholine receptor subunit alpha-7 (Rattus norvegicus, UniProt Q05941); assay: Displacement of [3H]MLA from rat alpha-7 nAChR/mouse 5HT3A chimera expressed in human tsA-201 cells
Neuronal acetylcholine receptor subunit alpha-7 (Rattus norvegicus, UniProt Q05941), sequence (Q05941 23-502 limits assumed): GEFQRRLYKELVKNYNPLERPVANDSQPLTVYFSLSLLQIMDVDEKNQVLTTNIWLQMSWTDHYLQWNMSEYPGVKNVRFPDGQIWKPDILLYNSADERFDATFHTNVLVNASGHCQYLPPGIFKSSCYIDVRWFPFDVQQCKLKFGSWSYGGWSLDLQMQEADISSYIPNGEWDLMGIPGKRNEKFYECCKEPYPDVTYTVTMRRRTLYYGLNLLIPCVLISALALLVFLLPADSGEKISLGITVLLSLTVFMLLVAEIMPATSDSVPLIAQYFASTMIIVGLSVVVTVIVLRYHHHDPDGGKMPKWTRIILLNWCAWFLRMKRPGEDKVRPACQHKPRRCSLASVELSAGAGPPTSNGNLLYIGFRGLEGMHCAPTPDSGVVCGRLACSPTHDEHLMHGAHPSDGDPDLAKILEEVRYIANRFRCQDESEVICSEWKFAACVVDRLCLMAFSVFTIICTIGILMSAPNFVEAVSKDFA

[5] = biological target: T1, Neuronal acetylcholine receptor; alpha3/beta4; assay: Agonist activity at rat alpha-3-beta-4 nAChR expressed in HEK293 cells by FMP assay; format: functional, cell-based; settings: for pKi: read-out: Ki; for Ki: read-out: pKi (converted); for pEC50: read-out: EC50
Method in brief: (§1)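 Stable HEK293 line; cells plated 16-24 h, washed, then loaded 30 min at 37 °C with FMP dye in Krebs buffer pH 7.4. Concentration-response curves used maximal responses, fitted to a Hill equation for EC50 and Rmax. Run in duplicate, at least three times.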

[6] = biological target: Neuronal acetylcholine receptor; alpha3/beta4 (Rattus norvegicus) (UniProt P04757+P12392); assay: Agonist activity at rat alpha-3-beta-4 nAChR expressed in HEK293 cells by FMP assay relative to acetylcholine; format: functional, cell-based
Method in brief: as §1, with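 “7.4. Fluorescence (ex 530/em 560 nm) was read before and up to 1 min after agonist addition.” for “7.4.”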

[7] = biological target: T2, Neuronal acetylcholine receptor; alpha4/beta2 (Homo sapiens, UniProt P17787+P43681); assay: Agonist activity at human alpha-4-beta-2 nAChR expressed in Xenopus oocytes by two-electrode voltage clamp technique; format: functional, cell-based, Oocyte
Method in brief: (§2)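 Defolliculated Xenopus oocytes received 40-50 ng total cRNA of human α7, α3+β4 (1:1) or α4+β2 and were kept at 17 °C. Two-electrode clamp at -60 mV used 3 M KCl electrodes in Oocyte Ringer's pH 7.4, with 12 s agonist pulses 5 min apart at 2.5 mL/min. Peak current was normalized to saturating ACh in the same oocyte (10 mM α7; 1 mM α3β4, α4β2).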

[8] = biological target: T3, Neuronal acetylcholine receptor; alpha3/beta4 (Homo sapiens, UniProt P30926+P32297); assay: Agonist activity at human alpha-3-beta-4 nAChR expressed in Xenopus oocytes by two-electrode voltage clamp technique; format: functional, cell-based, Oocyte; settings: for pEC50: read-out: EC50; for EC50: read-out: pEC50 (converted); method in brief: as §2
T3 sequence (P30926 whole entry): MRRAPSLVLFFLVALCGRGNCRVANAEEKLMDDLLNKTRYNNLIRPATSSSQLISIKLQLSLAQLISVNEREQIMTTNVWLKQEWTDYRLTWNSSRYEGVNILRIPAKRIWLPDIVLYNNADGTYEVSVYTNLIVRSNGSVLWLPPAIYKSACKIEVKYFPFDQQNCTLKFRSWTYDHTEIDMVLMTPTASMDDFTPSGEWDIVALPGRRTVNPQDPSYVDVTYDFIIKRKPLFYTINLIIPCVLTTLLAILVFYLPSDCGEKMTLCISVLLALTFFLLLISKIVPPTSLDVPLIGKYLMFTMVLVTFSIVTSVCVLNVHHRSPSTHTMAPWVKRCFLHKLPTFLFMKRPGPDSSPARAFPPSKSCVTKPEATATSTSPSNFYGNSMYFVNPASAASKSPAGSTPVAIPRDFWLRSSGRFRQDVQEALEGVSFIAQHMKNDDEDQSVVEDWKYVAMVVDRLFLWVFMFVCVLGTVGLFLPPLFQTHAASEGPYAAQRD
T3 sequence (P32297 whole entry): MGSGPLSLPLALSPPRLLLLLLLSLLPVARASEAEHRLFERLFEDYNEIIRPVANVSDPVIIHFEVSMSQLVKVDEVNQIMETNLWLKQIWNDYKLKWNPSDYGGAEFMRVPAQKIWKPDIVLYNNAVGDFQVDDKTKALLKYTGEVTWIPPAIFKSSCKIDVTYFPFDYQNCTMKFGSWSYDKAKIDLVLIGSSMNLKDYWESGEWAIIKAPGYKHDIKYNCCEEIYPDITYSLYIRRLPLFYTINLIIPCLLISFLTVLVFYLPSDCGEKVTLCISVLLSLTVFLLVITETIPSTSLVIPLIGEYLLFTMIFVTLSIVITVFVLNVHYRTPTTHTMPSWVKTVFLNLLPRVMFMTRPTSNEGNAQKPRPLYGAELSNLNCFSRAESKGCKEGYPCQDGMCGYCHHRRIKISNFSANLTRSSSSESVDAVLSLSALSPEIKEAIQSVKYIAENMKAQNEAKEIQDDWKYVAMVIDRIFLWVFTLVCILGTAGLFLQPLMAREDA

[9] = biological target: T2, Neuronal acetylcholine receptor; alpha4/beta2; assay: Agonist activity at human alpha-4-beta-2 nAChR expressed in Xenopus oocytes by two-electrode voltage clamp technique relative to acetylcholine; format: functional, cell-based; settings: Oocyte; method in brief: as §2
[10] = biological target: T3, Neuronal acetylcholine receptor; alpha3/beta4; assay: Agonist activity at human alpha3beta4 nAChR expressed in Xenopus oocytes by two-electrode voltage clamp technique at 320 uM relative to acetylcholine; format: functional, cell-based; settings: Oocyte; method in brief: as §2
[11] = biological target: T4, Neuronal acetylcholine receptor subunit alpha-7 (Homo sapiens, UniProt P36544); assay: Agonist activity at human alpha-7 nAChR expressed in Xenopus oocytes by two-electrode voltage clamp technique; format: functional, cell-based, Oocyte; method in brief: as §2
T4 sequence (P36544 whole entry): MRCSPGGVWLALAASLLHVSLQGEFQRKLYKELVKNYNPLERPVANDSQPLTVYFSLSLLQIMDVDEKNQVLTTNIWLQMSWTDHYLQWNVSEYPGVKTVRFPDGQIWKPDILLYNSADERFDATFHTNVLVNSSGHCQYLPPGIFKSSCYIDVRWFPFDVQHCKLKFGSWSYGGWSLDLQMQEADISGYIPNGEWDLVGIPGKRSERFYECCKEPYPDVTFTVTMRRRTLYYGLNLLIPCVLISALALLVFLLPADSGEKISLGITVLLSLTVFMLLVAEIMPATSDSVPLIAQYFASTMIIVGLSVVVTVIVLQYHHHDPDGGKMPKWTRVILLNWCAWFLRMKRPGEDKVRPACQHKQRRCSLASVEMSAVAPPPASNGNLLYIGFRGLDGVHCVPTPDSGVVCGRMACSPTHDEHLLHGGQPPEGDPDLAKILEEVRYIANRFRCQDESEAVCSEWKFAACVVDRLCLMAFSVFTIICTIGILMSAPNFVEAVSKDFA

[12] = biological target: T4, Neuronal acetylcholine receptor subunit alpha-7; assay: Agonist activity at human alpha-7 nAChR expressed in Xenopus oocytes by two-electrode voltage clamp technique at 320 uM relative to acetylcholine; format: functional, cell-based; settings: Oocyte; method in brief: as §2

Neuronal acetylcholine receptor; alpha4/beta2 (Rattus norvegicus, UniProt P09483+P12390), sequence (P09483 whole entry): as the sequence (P09483 whole entry) above
Neuronal acetylcholine receptor; alpha4/beta2 (Rattus norvegicus, UniProt P09483+P12390), sequence (P12390 whole entry): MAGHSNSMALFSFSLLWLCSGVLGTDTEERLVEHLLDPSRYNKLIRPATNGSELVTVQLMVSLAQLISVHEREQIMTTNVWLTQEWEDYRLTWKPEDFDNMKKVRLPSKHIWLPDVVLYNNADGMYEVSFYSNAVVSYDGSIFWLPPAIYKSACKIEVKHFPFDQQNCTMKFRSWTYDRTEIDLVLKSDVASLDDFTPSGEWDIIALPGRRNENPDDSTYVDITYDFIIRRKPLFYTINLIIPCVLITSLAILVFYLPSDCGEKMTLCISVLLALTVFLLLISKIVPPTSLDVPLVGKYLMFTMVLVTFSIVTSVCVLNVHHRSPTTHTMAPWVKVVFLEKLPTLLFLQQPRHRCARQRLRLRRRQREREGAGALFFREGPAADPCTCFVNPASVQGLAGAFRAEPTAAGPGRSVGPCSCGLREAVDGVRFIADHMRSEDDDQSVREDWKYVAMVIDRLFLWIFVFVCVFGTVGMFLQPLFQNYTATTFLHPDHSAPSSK

## CC(CCOC(=O)N1CCC1C)N(C)C (configuration not stated)
[1]
  pKi: 7.82
[2]
  pKi: 5.60
[3]
  pKi: 6.64
[4]
  pKi: < 3.00
[5]
  pKi: 8.27
  Ki: 5.01 µM
[6]
  Activity: 89%

## CC(CCOC(=O)N1CC(F)(F)C1)N(C)C (configuration not stated)
[1]
  pKi: 7.24
[3]
  pKi: 5.80
[6]
  Activity: 75%

## CC(CCOC(=O)N1CCCCC1)N(C)C (configuration not stated)
[1]
  pKi: 7.04
[2]
  pKi: 5.59
[3]
  pKi: 6.46

## CC(CCOC(=O)N1CCCC1)N(C)C (configuration not stated)
[1]
  pKi: 6.68
[2]
  pKi: 4.60
[3]
  pKi: 5.66

## CC(=O)OCCC(C)N(C)C (configuration not stated)
[1]
  pKi: 7.19
[2]
  pKi: 5.39
[3]
  pKi: 6.43
[4]
  pKi: < 3.00
[5]
  pEC50: 4.64
[6]
  Activity: 97%

## CC(CCOC(=O)c1ccccc1)N(C)C (configuration not stated)
[1]
  pKi: 6.49
[2]
  pKi: 4.00
[3]
  pKi: 5.00
[4]
  pKi: 3.72

## CC1CN(C(=O)OCC[C@H](C)N(C)C)C1
[1]
  pKi: 7.24
[2]
  pKi: 4.00
[3]
  pKi: 5.15

## CC(CCOC(=O)C1CC1)N(C)C (configuration not stated)
[1]
  pKi: 8.42
[2]
  pKi: 5.38
[3]
  pKi: 6.59
[4]
  pKi: 3.55
[5]; read-out: pEC50 (converted)
  EC50: 7.94 µM
[6]
  Activity: 105%

## CC1CN(C(=O)OCC[C@@H](C)N(C)C)C1
[1]
  pKi: 9.04
[2]
  pKi: 4.72
[3]
  pKi: 6.74

## CC(CCOC(=O)N1CCC1)N(C)C (configuration not stated)
[1]
  pKi: 8.29
[2]
  pKi: 4.96
[3]
  pKi: 6.72
[5]
  pKi: 7.64
  Ki: 25.1 µM
[6]
  Activity: 106%
[7]
  pEC50: 5.15
[8]
  pEC50: < 3.49
  EC50: > 316 µM
[9]
  Activity: 66%
[10]
  Activity: 23%

## CC(CCOC(=O)C1CCC1)N(C)C (configuration not stated)
[1]
  pKi: 7.00
[2]
  pKi: 5.46
[3]
  pKi: 6.34
[4]
  pKi: 3.54
[5]
  pEC50: 5.07
[6]
  Activity: 85%

## CC(CCOC(=O)N1CCC1(C)C)N(C)C (configuration not stated)
[1]
  pKi: 6.68
[2]
  pKi: 4.60
[3]
  pKi: 5.49
[5]
  pKi: 7.29
  Ki: 50.1 µM
[6]
  Activity: 90%

## CC(CCOC(=O)N1CC(C)(C)C1)N(C)C (configuration not stated)
[1]
  pKi: 7.24
[2]
  pKi: 3.52
[3]
  pKi: 6.14
[5]
  pKi: 6.52
  Ki: 316 µM
[6]
  Activity: 43%

## CC1CN(C(=O)OCCC(C)N(C)C)C1 (configuration not stated)
[1]
  pKi: 8.68
[2]
  pKi: 4.64
[3]
  pKi: 6.59
[4]
  pKi: < 3.00
[5]
  pKi: 7.32
  Ki: 50.1 µM
[6]
  Activity: 91%
[7]
  pEC50: 4.07
[8]
  pEC50: < 3.49
  EC50: > 316 µM
[11]; read-out: EC50
  pEC50: < 3.49
[11]; read-out: pEC50 (converted)
  EC50: > 316 µM
[9]
  Activity: 9.5%
[10]
  Activity: 12%
[12]
  Activity: 0.9%

## CC(CCOC(=O)N(C)C)N(C)C (configuration not stated)
[1]
  pKi: 7.70
[2]
  pKi: 6.38
[3]
  pKi: 6.82
[4]
  pKi: < 3.00
[5]
  pKi: 8.11
  Ki: 7.94 µM
[6]
  Activity: 105%

## CC(CCOC(=O)n1cccc1)N(C)C (configuration not stated)
[1]
  pKi: 6.51
[2]
  pKi: 4.00
[3]
  pKi: 4.96
[4]
  pKi: < 3.00
[5]
  pKi: 7.00
  Ki: 316 µM
[6]
  Activity: 27%

## CC(C)C(=O)OCCC(C)N(C)C (configuration not stated)
[1]
  pKi: 7.52
[2]
  pKi: 5.07
[3]
  pKi: 6.12
[4]
  pKi: < 3.00
[5]
  pEC50: 4.62
[6]
  Activity: 100%
